Assay results gathered from unrelated publications.
Each line is one published result; the experiments were not run side by side.
Cell line: Vero
Read-out: cell growth or viability

O=C(Nc1ccc(Br)c(C(F)(F)F)c1)c1ccccc1O — CC50 (MTT; 72 h): < 5 µg/mL
Cc1ccc(NCc2ccc(Oc3ccccn3)cc2)cc1 — CC50 (MTT; 72 h): > 300 µM
Cc1cn([C@H]2C[C@H](N=[N+]=[N-])[C@@H](CO)O2)c(=O)[nH]c1=O — CC50: 51 µM
O=C(Nc1ccc(Br)cc1)c1cc(Cl)ccc1O — CC50 (MTT; 72 h): 10 µg/mL
CC(C(=O)O)N1c2nc(-c3ccc(Cl)cc3)c(C#N)c(=O)n2NC1c1ccccc1O (stereo not drawn) — CC50 (MTT; 72 h): 500 µg/mL
O=C(Nc1ccc(F)c(Cl)c1)c1cc(Cl)ccc1O — CC50 (MTT; 72 h): < 5 µg/mL
COc1cccc(NCc2ccc(Oc3ccccn3)cc2)c1 — CC50 (MTT; 72 h): > 300 µM
CN(C)N1C(=O)c2ccccc2C1CB1OC(C)(C)C(C)(C)O1 (stereo not drawn) — CC50: 204 µM
c1ccc(NCc2ccc(Oc3ccccn3)cc2)cc1 — CC50 (MTT; 72 h): > 300 µM
O=C(Nc1ccc([N+](=O)[O-])cc1F)c1cc(Cl)ccc1O — CC50 (MTT; 72 h): 5 µg/mL
Brc1ccc(NCc2ccc(Oc3ccccn3)cc2)cc1 — CC50 (MTT; 72 h): > 300 µM
COc1ccc(CN2C(=O)c3ccccc3C2CB2OC(C)(C)C(C)(C)O2)cc1 (stereo not drawn) — CC50: 2.3 µM
COC(=O)N[C@H](C(=O)N1C[C@@H](N=[N+]=[N-])C[C@H]1c1nc(Br)c(-c2ccc(-c3ccc(-c4[nH]c([C@@H]5C[C@H](N=[N+]=[N-])CN5C(=O)[C@@H](NC(=O)OC)C(C)C)nc4Br)cc3)cc2)[nH]1)C(C)C — CC50: > 100 µM
COC(=O)N[C@@H](C[S+]([O-])Cc1ccccc1)C(=O)N1CCC[C@H]1c1ncc(-c2ccc(-c3ccc(-c4cnc([C@@H]5CCCN5C(=O)[C@@H](NC(=O)OC)C(C)C)[nH]4)cc3)cc2)[nH]1 (stereo partly drawn) — CC50: 4 µM
CC1(C)OB(CC2c3ccccc3C(=O)N2C2CCCCC2)OC1(C)C (stereo not drawn) — CC50: 175 µM
CC(C(=O)O)N1c2nc(-c3ccc(Cl)cc3)c(C#N)c(=O)n2NC1(C)c1ccccc1O (stereo not drawn) — CC50 (MTT; 72 h): 250 µg/mL
Clc1ccccc1NCc1ccc(Oc2ccccn2)cc1 — CC50 (MTT; 72 h): > 300 µM
CCOC(=O)C1=C(C)N2NC(c3ccccc3O)N(C(Cc3c[nH]c4ccccc34)C(=O)O)C2=NC1c1ccc(Cl)cc1 (stereo not drawn) — CC50 (MTT; 72 h): 250 µg/mL
C[C@H]1COc2c(N3CCN(C)CC3)c(F)cc3c(=O)c(C(=O)O)cn1c23 — CC50 (MTT; 72 h): > 100 µg/mL
Clc1cccc(NCc2ccc(Oc3ccccn3)cc2)c1 — CC50 (MTT; 72 h): > 300 µM
CC(=O)C1=C(C)N2NC(c3ccccc3O)N(C(Cc3c[nH]c4ccccc34)C(=O)O)C2=NC1c1ccc(Cl)cc1 (stereo not drawn) — CC50 (MTT; 72 h): 250 µg/mL
